Experimental data reported in article PMC6445238 (Drug Design, Development and Therapy, 2019).

Experiments:
[1] = PD assessments with CNS scales; format: in vivo, human
[2] = cited from earlier work
[3] = system: dopaminergic neuronal cells in the substantia nigra and striatum; settings: ref unpublished data, cited from earlier work
Single ascending dose = format: in vivo, human
Outline: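 After a single oral dose, plasma was sampled predose and at 0.25–72 h, and urine was collected over 0–24 h. Samples were mixed with DMSO and a deuterated internal standard, extracted with methanol, diluted with 0.1% ammonium acetate, and run by UPLC-MS/MS using MRM at m/z 460.1→214.2. Analysis was non-compartmental: t1/2 = 0.693/λz, AUC by linear trapezoidal rule, BLQ values before Cmax set to zero.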

Cc1nn(Cc2ccc(Br)cc2)c(C)c1NC(=O)CSc1ccccc1 [KM-819]
Bond and Lader VAS ([1]; SAD and MAD): No signs of KM-819 treatment-related effects
C-SSRS ([1]; SAD and MAD): no apparent treatment or cohort differences
K-WAIS-IV ([1]; SAD and MAD): no clear treatments differences
POMS ([1]; SAD and MAD): no apparent treatment or cohort differences
effects on the estimated pharmacodynamic variables ([1]; whole study): No clear treatment-related effects
no observed adverse effect level (NOAEL) ([2]; 4-week rat toxicology study): 500 mg/kg/day
adverse effects after repeated administration ([2]; 4 weeks, up to 500 mg/kg/day): did not show adverse effects
behavioral impairments [3]: improved the behavioral impairments
protection of dopaminergic neuronal cells ([3]; substantia nigra and striatum): protected the dopaminergic neuronal cells
variability (CV%) of AUCinf and Cmax (Single ascending dose; SAD): up to 55%
dose proportionality of plasma exposure (AUC and Cmax) after a single dose (Single ascending dose; SAD, 10–400 mg): less than dose-proportional increase
24-hour recovery in urine (percent of dose) (Single ascending dose; SAD, all subjects): less than 1%
AUCinf, geometric mean (CV%) (Single ascending dose; single 10 mg, young): 594.2 (24.4) ng·h/mL
AUClast, geometric mean (CV%) (Single ascending dose; single 10 mg, young): 583.4 (24.5) ng·h/mL
CL/F, geometric mean (CV%) (Single ascending dose; single 10 mg, young): 16,830 (24.4) mL/h
Cmax, geometric mean (CV%) (Single ascending dose; single 10 mg, young): 244.1 (31.4) ng/mL
Tmax, median (min–max) (Single ascending dose; single 10 mg, young): 1.50 (0.50–2.00) h
t1/2, geometric mean (CV%) (Single ascending dose; single 10 mg, young): 1.786 (28.3) h
tlag, median (min–max) (Single ascending dose; single 10 mg, young): 0.00 (0.00–0.25) h
AUCinf, geometric mean (CV%) (Single ascending dose; single 30 mg, young): 1,731 (17.3) ng·h/mL
AUClast, geometric mean (CV%) (Single ascending dose; single 30 mg, young): 1,705 (17.1) ng·h/mL
CL/F, geometric mean (CV%) (Single ascending dose; single 30 mg, young): 17,340 (17.3) mL/h
Cmax, geometric mean (CV%) (Single ascending dose; single 30 mg, young): 503.6 (28.0) ng/mL
Tmax, median (min–max) (Single ascending dose; single 30 mg, young): 1.00 (0.50–2.00) h
t1/2, geometric mean (CV%) (Single ascending dose; single 30 mg, young): 4.791 (25.0) h
tlag, median (min–max) (Single ascending dose; single 30 mg, young): 0.00 (0.00–0.00) h
AUCinf, geometric mean (CV%) (Single ascending dose; single 100 mg, young): 4,872 (30.8) ng·h/mL
AUClast, geometric mean (CV%) (Single ascending dose; single 100 mg, young): 4,306 (31.1) ng·h/mL
CL/F, geometric mean (CV%) (Single ascending dose; single 100 mg, young): 20,530 (30.8) mL/h
Cmax, geometric mean (CV%) (Single ascending dose; single 100 mg, young): 1,152 (36.7) ng/mL
Tmax, median (min–max) (Single ascending dose; single 100 mg, young): 2.00 (1.00–4.00) h
t1/2, geometric mean (CV%) (Single ascending dose; single 100 mg, young): 9.159 (41.2) h
tlag, median (min–max) (Single ascending dose; single 100 mg, young): 0.00 (0.00–0.00) h
AUC higher in elderly than in young (Single ascending dose; single 200 mg): 49%
Cmax, elderly compared with young (Single ascending dose; single 200 mg): similar
t1/2 higher in elderly than in young (Single ascending dose; single 200 mg): 17%
AUCinf, geometric mean (CV%) (Single ascending dose; single 200 mg, elderly): 10,970 (9.8) ng·h/mL
AUClast, geometric mean (CV%) (Single ascending dose; single 200 mg, elderly): 10,840 (10.3) ng·h/mL
CL/F, geometric mean (CV%) (Single ascending dose; single 200 mg, elderly): 18,230 (9.8) mL/h
Cmax, geometric mean (CV%) (Single ascending dose; single 200 mg, elderly): 1,766 (26.0) ng/mL
Tmax, median (min–max) (Single ascending dose; single 200 mg, elderly): 2.00 (1.0–4.00) h
t1/2, geometric mean (CV%) (Single ascending dose; single 200 mg, elderly): 10.55 (28.5) h
tlag, median (min–max) (Single ascending dose; single 200 mg, elderly): 0.00 (0.00–0.00) h
AUCinf, geometric mean (CV%) (Single ascending dose; single 200 mg, young): 7,338 (51.9) ng·h/mL
AUClast, geometric mean (CV%) (Single ascending dose; single 200 mg, young): 7,637 (47.7) ng·h/mL
CL/F, geometric mean (CV%) (Single ascending dose; single 200 mg, young): 27,260 (51.9) mL/h
Cmax, geometric mean (CV%) (Single ascending dose; single 200 mg, young): 1,879 (55.3) ng/mL
Tmax, median (min–max) (Single ascending dose; single 200 mg, young): 2.00 (1.00–4.00) h
t1/2, geometric mean (CV%) (Single ascending dose; single 200 mg, young): 9.010 (71.6) h
tlag, median (min–max) (Single ascending dose; single 200 mg, young): 0.00 (0.00–0.25) h
AUCinf, geometric mean (CV%) (Single ascending dose; single 400 mg, young): 12,640 (36.1) ng·h/mL
AUClast, geometric mean (CV%) (Single ascending dose; single 400 mg, young): 12,210 (33.3) ng·h/mL
CL/F, geometric mean (CV%) (Single ascending dose; single 400 mg, young): 31,650 (36.1) mL/h
Cmax, geometric mean (CV%) (Single ascending dose; single 400 mg, young): 2,767 (43.4) ng/mL
Tmax, median (min–max) (Single ascending dose; single 400 mg, young): 4.00 (2.00–4.00) h
t1/2, geometric mean (CV%) (Single ascending dose; single 400 mg, young): 8.527 (63.2) h
tlag, median (min–max) (Single ascending dose; single 400 mg, young): 0.00 (0.00–0.00) h
